Test results published in ChEMBL document CHEMBL1149910, “2-(6-aryl-3(Z)-hexen-1,5-diynyl)anilines as a new class of potent antitubulin agents” (J Med Chem, 2008).
The source made the active and inactive calls. The calls are words filed in the database; no cut-off is given here.

Legend:
MDA-MB-231 [1] = experiment: Effect on microtubule depolymerization in human MDA-MB-231 cells at 36 uM after 2 hrs; type: functional, cell-based
Method in brief: (§1)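 MDA-MB-231/ATCC cells grown on glass coverslips (1 × 10⁴ cells) for 24 h, then exposed to 3.6, 9, 18, 27 or 36 µM at 37 °C for 2 h. Fixed in 4% paraformaldehyde, permeabilized with Triton X-100, and immunostained for α-tubulin and ninein with DAPI counterstain. Interphase microtubule networks compared with untreated cells by confocal microscopy.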

[2] = Inhibition of bovine tubulin polymerization; design: species or system Bos taurus
Method in brief: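 Purified bovine tubulin incubated at 37 °C in buffer containing 20% glycerol and 1 mM GTP, with test compound at 3.6–36 µM. Polymerization followed kinetically by the increase in fluorescence. Colchicine and paclitaxel served as controls.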

HL-60 = experiment: Cytotoxicity against human HL60 cells; type: functional
Method in brief: (§2)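 Tested in the NCI in vitro antitumor screening protocol across a tumor cell line panel. GI₅₀ is the concentration producing a 50% reduction in cell growth.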

A549 = experiment: Cytotoxicity against human A549/ATCC cells; type: functional; method in brief: as §2
NCI-H522 = experiment: Cytotoxicity against human NCI-H522 cells; type: functional; method in brief: as §2
HCT-15 = experiment: Cytotoxicity against human HCT15 cells; type: functional; method in brief: as §2
UACC-257 = experiment: Cytotoxicity against human UACC257 cells; type: functional; method in brief: as §2
OVCAR-3 = experiment: Cytotoxicity against human OVCAR-3 cells; type: functional; method in brief: as §2
OVCAR-8 = experiment: Cytotoxicity against human OVCAR8 cells; type: functional; method in brief: as §2
A498 = experiment: Cytotoxicity against human A498 cells; type: functional; method in brief: as §2
ACHN = experiment: Cytotoxicity against human ACHN cells; type: functional; method in brief: as §2
CAKI-1 = experiment: Cytotoxicity against human CAKI1 cells; type: functional; method in brief: as §2
SN12C = experiment: Cytotoxicity against human SN12C cells; type: functional; method in brief: as §2
TK-10 = experiment: Cytotoxicity against human TK10 cells; type: functional; method in brief: as §2
UO-31 = experiment: Cytotoxicity against human UO31 cells; type: functional
Method in brief: (§3)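 NCI in vitro antitumor screening protocol; GI50 taken as the concentration giving 50% reduction in cell growth.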

PC-3 = experiment: Cytotoxicity against human PC3 cells; type: functional; method in brief: as §2
Hs-578T = experiment: Cytotoxicity against human HS578T cells; type: functional; method in brief: as §2
MDA-MB-231 [3] = experiment: Effect on microtubule depolymerization in human MDA-MB-231 cells assessed as disorganized microtubule cytoskeleton at 9 uM after 2 hrs relative to control; type: functional, cell-based; method in brief: as §1
SNB-75 = experiment: Cytotoxicity against human SNB75 cells; type: functional; method in brief: as §2
UACC-62 = experiment: Cytotoxicity against human UACC62 cells; type: functional; method in brief: as §3
K562 = experiment: Cell cycle arrest in human K562 cells assessed as accumulation at G2/M phase at 50 uM after 24 hrs by flow cytometry; type: functional
Method in brief: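 K-562 human leukemia cells were grown in RPMI 1640 with 10% fetal calf serum, glutamine and penicillin/streptomycin at 37 °C in 5% CO₂. Cells were exposed to compound at 50 µM for 24 h, then pelleted and PBS-washed. They were fixed in ice-cold ethanol for 30 min, treated with 1 mg/mL RNase A at 37 °C for 30 min, and stained with propidium iodide and Triton X-100 for 30 min at room temperature in the dark. Per-phase and sub-G1 percentages came from flow cytometry gating.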

MDA-MB-231 [4] = experiment: Cell cycle arrest in human MDA-MB-231 cells assessed as accumulation of 2N cells at 36.0 uM after 24 hrs by flow cytometry; type: functional
MDA-MB-231 [5] = experiment: Cell cycle arrest in human MDA-MB-231 cells assessed as accumulation at sub-G1 phase at 3.6 uM after 24 hrs by flow cytometry; type: functional
MDA-MB-231 [6] = experiment: Cell cycle arrest in human MDA-MB-231 cells assessed as accumulation at sub-G1 phase at 18.0 uM after 24 hrs by flow cytometry; type: functional
MDA-MB-231 [7] = experiment: Cell cycle arrest in human MDA-MB-231 cells assessed as accumulation at sub-G1 phase at 36.0 uM after 24 hrs by flow cytometry; type: functional
MDA-MB-231 [8] = experiment: Cell cycle arrest in human MDA-MB-231 cells assessed as accumulation of 4N cells at 3.6 uM after 24 hrs by flow cytometry; type: functional
MDA-MB-231 [9] = experiment: Cell cycle arrest in human MDA-MB-231 cells assessed as accumulation of 4N cells at 36.0 uM after 24 hrs by flow cytometry; type: functional
MDA-MB-231 [10] = experiment: Cell cycle arrest in human MDA-MB-231 cells assessed as accumulation of >4N cells at 3.6 uM after 24 hrs by flow cytometry; type: functional
MDA-MB-231 [11] = experiment: Cell cycle arrest in human MDA-MB-231 cells assessed as accumulation of >4N cells at 36.0 uM after 24 hrs by flow cytometry; type: functional
MDA-MB-231 [12] = experiment: Cell cycle arrest in human MDA-MB-231 cells assessed as accumulation at sub-G1 phase at 36.0 uM after 72 hrs by flow cytometry; type: functional
MDA-MB-231 [13] = experiment: Cell cycle arrest in human MDA-MB-231 cells assessed as accumulation of 4N cells at 9.0 uM after 72 hrs by flow cytometry; type: functional
MDA-MB-231 [14] = experiment: Cell cycle arrest in human MDA-MB-231 cells assessed as accumulation of 4N cells at 18.0 uM after 72 hrs by flow cytometry; type: functional
MDA-MB-231 [15] = experiment: Cell cycle arrest in human MDA-MB-231 cells assessed as accumulation of >4N cells at 9.0 uM after 72 hrs by flow cytometry; type: functional
Method in brief: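 MDA-MB-231/ATCC cells were grown in DMEM with 10% fetal bovine serum, […], 1% nonessential amino acids, penicillin and streptomycin at 37 °C in 5% CO₂. They were exposed to 3.6, 9.0, 18, 27 or 36 µM for 24 or 72 h, with colchicine as control. DNA content was then read by flow cytometry, and […] cells were scored.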

[16] = tested on: MDA-MB-231 (Homo sapiens); experiment: Induction of apoptosis in human MDA-MB-231 cells assessed as induction of caspase 3 activation at 36 uM after 72 hrs by colorimetric assay relative to control
[17] = read-out: LC50 (the source's name)

Q: With Nc1ccccc1C#C/C=C\C#Cc1ccccc1C(F)(F)F as the compound, how does the Activity (MDA-MB-231 [1]) read?
A: Active

Q: What about the IC50 [2] of the same compound?
A: 9 µM

Q: What about the GI50 (HL-60) of the same compound?
A: 0.358 µM

Q: And the TGI (HL-60)?
A: > 100 µM

Q: And the CC50 (HL-60; [17])?
A: > 100 µM

Q: And the GI50 (A549)?
A: 0.745 µM

Q: What about the TGI (A549) of the same compound?
A: 15.2 µM

Q: And the CC50 (A549; [17])?
A: 59.5 µM

Q: And the GI50 (NCI-H522)?
A: 0.597 µM

Q: What about the TGI (NCI-H522) of the same compound?
A: 12.2 µM

Q: What about the CC50 (NCI-H522; [17]) of the same compound?
A: 51.2 µM

Q: What about the GI50 (HCT-15) of the same compound?
A: 1.26 µM

Q: What about the TGI (HCT-15) of the same compound?
A: 11.4 µM

Q: And the CC50 (HCT-15; [17])?
A: 51.1 µM

Q: And the GI50 (UACC-257)?
A: 0.536 µM

Q: What about the TGI (UACC-257) of the same compound?
A: 23.7 µM

Q: And the CC50 (UACC-257; [17])?
A: 58.4 µM

Q: What about the GI50 (OVCAR-3) of the same compound?
A: 0.63 µM

Q: And the TGI (OVCAR-3)?
A: 0.959 µM

Q: What about the CC50 (OVCAR-3; [17]) of the same compound?
A: 24.1 µM

Q: And the GI50 (OVCAR-8)?
A: 0.962 µM

Q: And the TGI (OVCAR-8)?
A: 21.5 µM

Q: What about the CC50 (OVCAR-8; [17]) of the same compound?
A: 80.7 µM

Q: What about the GI50 (A498) of the same compound?
A: 0.973 µM

Q: What about the TGI (A498) of the same compound?
A: 13.1 µM

Q: What about the CC50 (A498; [17]) of the same compound?
A: 40.7 µM

Q: What about the GI50 (ACHN) of the same compound?
A: 0.294 µM

Q: What about the TGI (ACHN) of the same compound?
A: 15.7 µM

Q: And the CC50 (ACHN; [17])?
A: 48.3 µM

Q: And the GI50 (CAKI-1)?
A: 0.351 µM

Q: And the TGI (CAKI-1)?
A: 13.2 µM

Q: And the CC50 (CAKI-1; [17])?
A: 38 µM

Q: What about the GI50 (SN12C) of the same compound?
A: 0.348 µM

Q: What about the TGI (SN12C) of the same compound?
A: 6.52 µM

Q: What about the CC50 (SN12C; [17]) of the same compound?
A: 30.9 µM

Q: And the GI50 (TK-10)?
A: 8.3 µM

Q: And the TGI (TK-10)?
A: 27.9 µM

Q: What about the CC50 (TK-10; [17]) of the same compound?
A: 78.4 µM

Q: And the GI50 (UO-31)?
A: 3.06 µM

Q: And the TGI (UO-31)?
A: 25.1 µM

Q: What about the CC50 (UO-31; [17]) of the same compound?
A: 94.9 µM

Q: And the GI50 (PC-3)?
A: 2.35 µM

Q: And the TGI (PC-3)?
A: 24.9 µM

Q: What about the CC50 (PC-3; [17]) of the same compound?
A: 94.2 µM

Q: What about the GI50 (Hs-578T) of the same compound?
A: 0.501 µM

Q: What about the TGI (Hs-578T) of the same compound?
A: 28.9 µM

Q: What about the CC50 (Hs-578T; [17]) of the same compound?
A: > 100 µM

Q: And the Activity (MDA-MB-231 [3])?
A: Active

Q: And the TGI (SNB-75)?
A: 18.8 µM

Q: What about the GI50 (SNB-75; read-out: GI50) of the same compound?
A: 0.0869 µM

Q: And the CC50 (SNB-75; [17])?
A: 100 µM

Q: And the GI50 (SNB-75; read-out: pGI50 (converted))?
A: 0.0794 µM

Q: What about the TGI (UACC-62) of the same compound?
A: 0.808 µM

Q: And the GI50 (UACC-62; read-out: GI50)?
A: 0.261 µM

Q: What about the CC50 (UACC-62; [17]) of the same compound?
A: 29 µM

Q: What about the GI50 (UACC-62; read-out: pGI50 (converted)) of the same compound?
A: 0.251 µM

Q: What about the Activity (K562) of the same compound?
A: 73.9%

Q: And the Activity (MDA-MB-231 [4])?
A: 10.4%

Q: What about the Activity (MDA-MB-231 [5]) of the same compound?
A: 23.6%

Q: What about the Activity (MDA-MB-231 [6]) of the same compound?
A: 23.5%

Q: And the Activity (MDA-MB-231 [7])?
A: 23.6%

Q: And the Activity (MDA-MB-231 [8])?
A: 35.6%

Q: What about the Activity (MDA-MB-231 [9]) of the same compound?
A: 33.6%

Q: What about the Activity (MDA-MB-231 [10]) of the same compound?
A: 31.3%

Q: And the Activity (MDA-MB-231 [11])?
A: 36.3%

Q: And the Activity (MDA-MB-231 [12])?
A: 69.3%

Q: And the Activity (MDA-MB-231 [13])?
A: 21.3%

Q: And the Activity (MDA-MB-231 [14])?
A: 17.4%

Q: And the Activity (MDA-MB-231 [15])?
A: 18%

Q: And the “fold change (FC)” value [16]?
A: 3.4
